Measurements gathered from unrelated publications.
Protocols differ between the studies behind these lines.
Target: Testis-specific serine/threonine-protein kinase 1 (TSSK1B, Homo sapiens, UniProt Q9BXA7)
One construct used (Q9BXA7 1-367): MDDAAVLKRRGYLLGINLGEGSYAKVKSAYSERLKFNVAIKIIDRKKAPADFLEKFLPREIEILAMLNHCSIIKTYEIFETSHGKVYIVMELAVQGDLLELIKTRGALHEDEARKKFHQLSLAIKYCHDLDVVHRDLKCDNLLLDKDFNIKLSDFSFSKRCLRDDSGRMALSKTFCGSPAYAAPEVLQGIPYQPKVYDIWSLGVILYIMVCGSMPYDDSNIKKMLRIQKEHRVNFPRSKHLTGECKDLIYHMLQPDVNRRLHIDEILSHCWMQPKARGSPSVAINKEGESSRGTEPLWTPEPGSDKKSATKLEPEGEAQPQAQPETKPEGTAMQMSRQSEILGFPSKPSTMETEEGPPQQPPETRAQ

The remaining binding of `CN(CCCC(F)(F)F)c1nccc(-c2cnn3ncccc23)n1` is reported as 92% (binding; 1 µM).
`O=C(NS(=O)(=O)c1ccc(NCC2CCOCC2)c([N+](=O)[O-])c1)c1ccc(N2CCN(Cc3ccc(C(F)(F)F)cc3-c3ccc(Cl)cc3)CC2)cc1Oc1cnc2[nH]ccc2c1` gave a remaining binding of 100% (cell-free assay, competition with immobilised ligand; 1 µM).
For `N[C@@H]1CCN(c2nccc(-c3cnn4ncccc34)n2)C1`, the remaining binding was 97% (binding; 1 µM).
`COc1ncc2cc3ccccc3nc2c1C#N` has a remaining binding of 97% (cell-free assay, competition with immobilised ligand; 5 µM).
`N#Cc1ccccc1CSc1nnc2c(n1)[nH]c1ccccc12` gave a remaining binding of 100% (binding, competition with immobilised ligand; 10 µM).
For `FC(F)(F)Oc1cccc(-c2cnc3ccc(-c4ccncc4)nn23)c1`, the remaining binding was 83% (binding, competition with immobilised ligand; 5 µM).
`F[C@@H]1CCN(c2nccc(-c3cnn4ncccc34)n2)C1` gave a remaining binding of 100% (binding; 1 µM).
`CC(C)(C)c1ccc(-c2nc(CBr)nn2-c2cccc(O)c2)cc1` gave a remaining binding of 81% (cell-free assay, competition with immobilised ligand; 10 µM).
With `COc1ccc2c(c1)O[C@H](c1ccc(OC)c(OC)c1)C[C@@H]2NC(=O)C1(c2ccc3c(c2)OC(F)(F)O3)CC1` the remaining binding was 100% (cell-free assay, competition with immobilised ligand; 1 µM).
`CN(C)c1nccc(-c2cnn3ncccc23)n1` has a remaining binding of 100% (binding; 1 µM).
`C=CC(=O)N1CCC(C(=O)NCC(=O)N2CCN(c3nc(-c4cnc(N)nc4C(F)F)nc(N4CCOCC4)n3)CC2)CC1` has a remaining binding of 95% (binding, competition with immobilised ligand; 1 µM).
With `O=C(c1ccc(Nc2ncc(Cl)c(-c3ccc(Cl)s3)n2)cc1)N1CCC(N2CCCC2)CC1` the remaining binding was 49% (binding, competition with immobilised ligand; 1 µM).
For `c1cnn2ncc(-c3ccnc(N4CCC45COC5)n3)c2c1`, the remaining binding was 65% (binding; 1 µM).
The remaining binding of `CNC(=O)Nc1ccc2c(c1)CC[C@@]21OC(=O)N(CC(=O)N(Cc2ccc(F)cc2)[C@@H](C)C(F)(F)F)C1=O` is reported as 84% (cell-free assay, competition with immobilised ligand; 1 µM).
With `COc1cnc(Nc2cccc(S(N)(=O)=O)c2)nc1N1CCN(c2ccccc2)CC1` the remaining binding was 100% (binding, competition with immobilised ligand; 1 µM).
With `COc1ccc2cc(OCC3(C(=O)O)CN(C(=O)c4ccc(F)cc4)C3)ccc2c1` the remaining binding was 100% (cell-free assay, competition with immobilised ligand; 1 µM).
`O=C(NCCCN1CCOCC1)c1ccc(Nc2ncc(Cl)c(-c3ccc(Cl)s3)n2)cc1` has a remaining binding of 62% (binding, competition with immobilised ligand; 1 µM).
The remaining binding of `CCC(=N\O)/C(C)=C/c1ccc(F)cc1` is reported as 82% (cell-free assay, competition with immobilised ligand; 1 µM).
`C[C@@H]1CN(c2ccc3ncc(-c4ccc5[nH]nc(C6CC6)c5c4)n3n2)C[C@H](C)O1` gave a remaining binding of 100% (binding, competition with immobilised ligand; 0.5 µM).
The remaining binding of `Cc1noc([C@H]2C[C@@H](c3ccc(C(F)(F)F)cc3)CN(C(=O)N3CCS(=O)(=O)C3)C2)n1` is reported as 100% (cell-free assay, competition with immobilised ligand; 1 µM).
With `Cc1cnc(Nc2ccc(C(=O)N3CCC(N4CCCC4)CC3)cc2)nc1-c1cc2ccccc2s1` the remaining binding was 85% (binding, competition with immobilised ligand; 1 µM).
With `COc1ccnn2ncc(-c3ccnc(N(C)C)n3)c12` the remaining binding was 100% (binding; 1 µM).
With `CC(C)CC(=O)N1CCc2nc(-c3ccc(Br)cc3)nc(N(C)Cc3ccccc3)c2C1` the remaining binding was 99% (cell-free assay, competition with immobilised ligand; 0.1 µM).
For `C[C@@H]1CCN(c2nccc(-c3cnn4ncccc34)n2)C1`, the remaining binding was 100% (binding; 1 µM).
The remaining binding of `Cn1cc(Cl)c2c(Oc3c(F)cc(Nc4cc(Cl)nc(N)n4)cc3F)ccnc21` is reported as 100% (cell-free assay, competition with immobilised ligand; 0.1 µM).
With `O=C(NCC1CCOCC1)c1n[nH]cc1NC(=O)c1c(F)cccc1F` the remaining binding was 97% (binding, competition with immobilised ligand; 1 µM).
